Results pooled from the literature.
Compare with care: the assays were run in different laboratories.

Compound | technique | matrix | time | pH | temperature | notes | solubility
CC(C(=O)O)c1ccc(-c2ccccc2)c(F)c1 (stereo not shown) | – | PBS | – | pH 7.4 | – | – | 4490 µg/mL
CCOc1nc2nc(C)cc(Nc3ccc(C(F)(F)F)cc3)n2n1 | nephelometry | aqueous buffer | – | pH 6.5 | – | – | 19 to 37 µM
Cc1c(F)cccc1NC(=O)Nc1ccc(Cl)c(S(=O)(=O)[C@H]2CCCNC2)c1O | – | aqueous buffer | 4 h | pH 3 | – | – | 161 µg/mL
CCc1nc2nc(C)cc(Nc3ccc(S(F)(F)(F)(F)F)cc3)n2n1 | nephelometry | aqueous buffer | – | pH 6.5 | – | – | 34 to 66 µM
O=C(/C=C/c1ccc(CN(CCO)CCc2c[nH]c3ccccc23)cc1)NO | – | simulated gastric fluid | 48 h | pH 2 | 25 °C | acidic | 4100 µg/mL
Clc1ccc2c(nc(N3CCNCC3)n2Cc2ccccc2)c1Br | shake flask | aqueous buffer | 20 h | pH 6.5 | 25 °C | – | 50 µM
O=C(c1ccccn1)N(Cc1cccs1)C1(C(=O)NC2CCCCC2)CCCCC1 | – | aqueous buffer | – | pH 7.4 | – | – | 6.5 µg/mL
CN1CCC(N2CCN(c3nccc4[nH]c(-c5ccc(F)c(F)c5)nc34)CC2)CC1 | shake flask | aqueous buffer | – | pH 6.5 | – | – | > 200 µM
Cc1nccn1CC1CCc2c(c3ccccc3n2C)C1=O (stereo not shown) | – | PBS | 24 h | pH 7.4 | 25 °C | – | 93 µM
COc1cccc(OC)c1-c1nc(C(=O)N[C@@H](CC(C)C)C(=O)O)cn1-c1ccnc2cc(Cl)ccc12 | – | aqueous buffer | – | pH 5 | – | – | > 52 µg/mL
Fc1ccc(-c2nc3c(N4CCCN(CC5CC5)CC4)nccc3[nH]2)cc1F | shake flask | aqueous buffer | – | pH 6.5 | – | – | > 200 µM
Nc1cccc(S(=O)(=O)N2CCCN(S(=O)(=O)c3ccc4c(c3)OCCO4)CC2)c1 | – | aqueous buffer | – | – | – | – | 29 µg/mL
Cc1n(Cc2ccc3ccccc3n2)c2ccccc2[n+]1Cc1ccc2ccccc2n1.[Cl-] | – | water | – | – | – | – | > 500 µg/mL
CCOC(=O)c1ccc(N)cc1 | – | PBS | – | pH 7.4 | – | – | 890 µg/mL
Clc1cccc(Nc2nc(NCc3cccc(Br)c3)c3ccccc3n2)c1 | – | aqueous buffer | – | pH 5 | – | – | 0.1 µg/mL
NCC1CCN(c2nccc3[nH]c(-c4cccc(OC(F)(F)F)c4)nc23)CC1 | shake flask | aqueous buffer | – | pH 6.5 | – | – | > 200 µM
COC(=O)C1=C(C)NC(C)=C(C(=O)OCCN(C)Cc2ccccc2)C1c1cccc([N+](=O)[O-])c1 (stereo not shown) | – | FaSSIF | 24 h | pH 7.4 | 37 °C | – | 227 µg/mL
Cn1c(-c2nc3cc(C(=O)N4CCCC(N)C4)ccc3n2C)cc2ccccc21 (stereo not shown) | – | aqueous buffer | – | – | – | – | > 350 µM
CCCCCCCCN1CCCC1=O | – | PBS | 48 h | pH 7.4 | 25 °C | – | 4800 µM
COc1c(Cl)cccc1Nc1nc(NCc2ccccc2)c2ccccc2n1 | – | aqueous buffer | – | pH 5 | – | – | 0.5 µg/mL
CC(C)(C)n1nc(-c2cnc3cc(OC4CCC4)ccc3c2)c(C(N)=O)c1N | – | PBS | – | pH 6.5 | 25 °C | – | 3.7 µM
COc1cccc(OC)c1-c1nc(C(=O)N[C@@H](CC(C)C)C(=O)O)cn1-c1cccc2ccccc12 | – | aqueous buffer | – | pH 6.2 | – | – | > 145 µg/mL
COC(=O)Nc1nc2cc(C(=O)c3ccc(F)cc3)ccc2[nH]1 | – | water | 24 h | – | – | – | < 1 µg/mL
C[C@@H]1CN(c2nc3cc(Cl)ccc3n2Cc2ccccc2)C[C@H](C)N1 | shake flask | aqueous buffer | 20 h | pH 6.5 | 25 °C | – | 140 µM
CCOc1ccc2cc(-c3nn(C(C)(C)C)c(N)c3C(N)=O)ccc2n1 | – | PBS | – | pH 6.5 | 25 °C | – | 83.5 µM
COCc1nc2nc(C)cc(Nc3ccc(C(F)(F)F)cc3)n2n1 | nephelometry | aqueous buffer | – | pH 6.5 | – | – | 150 to 300 µM
CC(C)(C)n1nc(-c2ccc3nc(OC4CC4)ccc3c2)c(C(N)=O)c1N | – | PBS | – | pH 6.5 | 25 °C | – | 96.3 µM
Brc1ccc2c(c1)nc(N1CCNCC1)n2Cc1ccccc1 | shake flask | aqueous buffer | 20 h | pH 6.5 | 25 °C | – | 105 µM

Compound | technique | matrix | time | pH | temperature | notes | solubility
CCOc1nc2nc(C)cc(Nc3ccc(S(F)(F)(F)(F)F)cc3)n2n1 | nephelometry | aqueous buffer | – | pH 6.5 | – | – | 4 to 8 µM
OCc1n(Cc2ccc3ccccc3c2)cc[n+]1Cc1ccc2ccccc2c1.[Br-] | – | water | – | – | – | – | < 500 µg/mL
CCCn1nc(C(=O)N2CCCCC2)c2c1CCC(N(C)Cc1ccc(F)cc1)C2 (stereo not shown) | – | PBS | 16 h | pH 7.4 | – | – | 2420 µM
O=C(Nc1c2c(cc3c1CCC3)CCC2)NS(=O)(=O)/C=C/c1nccs1 | – | water | 24 h | – | 37 °C | – | 11.2 µg/mL
Cl.NC1CCN(c2nc3cc(Cl)ccc3n2Cc2ccccc2)CC1 | shake flask | aqueous buffer | 20 h | pH 6.5 | 25 °C | – | > 150 µM
CC#Cc1cncc(-c2ccc3c(c2)[C@@]2(N=C(C)C(N)=N2)[C@]2(CC[C@H](OC)CC2)C3)c1 | – | simulated gastric fluid | – | – | 25 °C | acidic | > 10000 µg/mL
Cc1cc(Nc2ccc(C(F)(F)F)cc2)n2nc(C3CC3)nc2n1 | nephelometry | aqueous buffer | – | pH 6.5 | – | – | 38 to 75 µM
Cc1nnc(CCCCCN)nn1.Cl | – | water | – | – | – | – | > 500000 µM
Cc1cc(F)cc(Nc2nc(NCc3ccccc3)c3ccccc3n2)c1 | – | aqueous buffer | – | pH 7.4 | – | – | < 0.01 µg/mL
CS(=O)(=O)N1CCN(Cc2cc3nc(-c4cccc5[nH]ncc45)nc(N4CCOCC4)c3s2)CC1 | – | FeSSIF | – | – | – | – | 6 µg/mL
COc1ccc2c(c1)c(CC(=O)O)c(C)n2C(=O)c1ccc(Cl)cc1 | – | PBS | 20 h | pH 7.4 | 20 °C | – | 246 µg/mL
O=C(Nc1cc(F)c(F)c(F)c1)c1ccc(F)c(S(=O)(=O)NCc2cccc(B(O)O)c2)c1 | – | aqueous buffer | – | pH 7 | – | – | 329 µg/mL
CN1CCC(N2CCCN(c3nccc4[nH]c(-c5ccc(F)c(F)c5)nc34)CC2)CC1 | shake flask | aqueous buffer | – | pH 6.5 | – | – | > 200 µM
NC(=O)c1ccc(N(Cc2ccc(C3CCCCC3)cn2)C(=O)[C@H]2CCN2S(=O)(=O)c2c(F)c(F)c(F)c(F)c2F)cc1O | – | simulated gastric fluid | – | – | – | – | 107 µg/mL
Cc1ccc(S(=O)(=O)NCc2ccc(C(=O)NCCN(Cc3ccccc3)C(C)C)cc2)cc1 | – | aqueous buffer | – | pH 5 | – | – | 0.47 µg/mL
COc1cccc2c(NCc3ccccc3)nc(NCc3ccccc3)nc12 | – | aqueous buffer | – | pH 6.2 | – | – | 1 µg/mL
CCOc1ccc2cc(-c3nn(CC(C)(C)CO)c(N)c3C(N)=O)cnc2c1 | – | PBS | – | pH 6.5 | 25 °C | – | > 100 µM
O=C(Nc1ccc(S(=O)(=O)N2CCC(Cl)CC2)cc1)c1ccc([N+](=O)[O-])o1 | – | aqueous buffer | – | pH 5 | – | – | 3.8 µg/mL
COc1cccc2c(NCc3ccccc3)nc(N3CCNc4ccccc43)nc12 | – | aqueous buffer | – | pH 6.2 | – | – | 10.2 µg/mL
COc1cc(OC)cc(N(CCNC(C)C)c2ccc3ncc(-c4cnn(C)c4)nc3c2)c1 | – | aqueous buffer | – | pH 7.65 | – | – | 150 µg/mL
Cc1c(F)cccc1Nc1nc(NCc2ccccc2)c2ccccc2n1 | – | aqueous buffer | – | pH 7.4 | – | – | < 0.01 µg/mL
N=C(N)N1CC=C(c2coc(C(=O)Nc3ccc(C4=CCN(C(=N)N)CC4)c(F)c3)c2)CC1 | shake flask | aqueous buffer | – | pH 7.4 | – | – | 58 µg/mL
O=C(NCCN1CCCC1)c1cc(-c2ccc(CN3CCOCC3)cc2)nc2ccc(F)cc12 | – | aqueous buffer | – | pH 7.4 | – | – | 2800 µM
COc1ccc(Nc2nc(NCc3ccccc3)c3ccccc3n2)cc1F | – | aqueous buffer | – | pH 7.4 | – | – | 0.08 µg/mL
COc1cc(NC(=O)c2ccc(C3=CCN(C(=N)N)CC3)c(F)c2)ccc1C1=CCN(C(=N)N)CC1 | shake flask | aqueous buffer | – | pH 7.4 | – | – | 1210 µg/mL
c1ccc(CNc2nc(N3CCNc4ccccc43)nc3ccccc23)cc1 | – | aqueous buffer | – | pH 5 | – | – | > 36 µg/mL
CCOc1ccc2cc(-c3nn(C4CCCC4)c(N)c3C(N)=O)cnc2c1 | – | PBS | – | pH 6.5 | 25 °C | – | 98.7 µM
